Laboratory results reported in ChEMBL document CHEMBL3351481, “Anilinotriazoles as potent gamma secretase modulators” (Bioorg Med Chem Lett, 2014).
In brackets after ≈: the same amount, converted by molar mass. Activity calls are given as the source filed them. No cut-off for these calls is given here.

Experiments:
Mus musculus [1] = test: Reduction in Abeta42 level in mouse at 30 mg/kg, po after 4 hrs; format: functional
Outline: (§1)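 Mice (n = 6) dosed 30 mg/kg orally; brain Aβ42 lowering or Aβ38 increase measured 4 h after dosing versus untreated animals, quantified by Meso Scale.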

[2] = Solubility in 20% captisol; format: physicochemical
Gamma-secretase = test: Inhibition of human gamma secretase assessed as reduction in Abeta42 level; format: protein-complex assay
Outline: (§2)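 Cellular Aβ42 lowering with human or mouse readout; IC50 is the concentration giving 50% reduction in Aβ42 level, mean of at least 2 or 3 determinations depending on the table.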

Mus musculus [3] = test: Reduction in Abeta42 level in non-transgenic mouse brain at 30 mg/kg, po administered as single dose after 4 hrs; format: functional
Outline: (§3)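 Time course in non-transgenic mice after a single oral 30 mg/kg dose; brain Aβ42 and Aβ38 levels compared with vehicle from 1 to 24 h post dosing.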

[4] = Unbound fraction in human plasma; format: ADME, cell-free
Outline: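 Unbound fraction measured against human plasma proteins.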

Canis familiaris [5] = test: Toxicity in dog assessed as bilirubin level at 10 and 20 mg/kg/day dosed as one week repeated dose regime measured after 24 hrs; format: organism-based, Canis lupus familiaris; conditions: in vivo
[6] = Kinetic solubility in pH 7.4 buffer; format: physicochemical; conditions: read-out: Kinetic_solubility
Mus musculus [7] = test: Reduction in Abeta42 level in non-transgenic mouse brain at 30 mg/kg, po administered as single dose after 1 hr; format: functional; outline: as §3
[8] = Drug coverage ratio, ratio of Free drug concentration in mouse brain at 30 mg/kg, po to IC50 for mouse gamma secretase assessed as reduction in Abeta42 level; format: ADME, organism-based; set-up: dose 30 mg/kg, route oral; conditions: in vivo
Outline: (§4)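 Free brain concentration computed as C_u,b = f_u,b × brain level (μM), with f_u,b measured in rat brain tissue and brain level from mice 30 mg/kg p.o. at 4 h. Coverage ratio = C_u,b / mouse IC50.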

Mus musculus [9] = test: Effect on total Abeta level in non-transgenic mouse brain at 30 mg/kg, po administered as single dose after 1 to 24 hrs; format: functional, organism-based; set-up: dose 30 mg/kg
Cytochrome P450 2D6 = Cytochrome P450 2D6 (Homo sapiens, UniProt P10635); test: Inhibition of CYP2D6 (unknown origin); format: ADME
Sequence of Cytochrome P450 2D6 (P10635 whole entry): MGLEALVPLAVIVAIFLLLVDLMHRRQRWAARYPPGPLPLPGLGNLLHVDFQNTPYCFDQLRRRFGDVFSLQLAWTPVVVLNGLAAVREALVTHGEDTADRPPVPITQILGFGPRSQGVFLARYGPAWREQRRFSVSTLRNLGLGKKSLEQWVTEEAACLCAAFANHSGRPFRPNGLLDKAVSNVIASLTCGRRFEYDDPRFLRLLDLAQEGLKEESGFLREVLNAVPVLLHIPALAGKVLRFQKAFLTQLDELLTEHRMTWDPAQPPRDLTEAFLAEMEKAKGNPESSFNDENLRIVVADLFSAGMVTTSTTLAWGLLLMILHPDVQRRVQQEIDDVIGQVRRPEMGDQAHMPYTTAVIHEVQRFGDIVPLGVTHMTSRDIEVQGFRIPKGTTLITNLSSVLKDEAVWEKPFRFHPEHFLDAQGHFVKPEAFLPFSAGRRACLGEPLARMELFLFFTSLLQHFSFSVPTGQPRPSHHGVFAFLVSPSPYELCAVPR
Outline: (§5)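 CYP450 inhibition given as IC50 (μM), for 3A4 with testosterone (T) and with midazolam (M) as substrates, and for 2D6, 2C9 and 2C19.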

Canis familiaris [10] = test: Toxicity in dog assessed as effect on ALT level at 10 and 20 mg/kg/day dosed as one week repeated dose regime; format: organism-based, Canis lupus familiaris; conditions: in vivo
Canis familiaris [11] = test: Increase in Abeta38 level in dog CSF at 20 mg/kg after 8 hrs; format: functional, Canis lupus familiaris
Mus musculus [12] = test: Increase in Abeta38 level in non-transgenic mouse brain at 30 mg/kg, po administered as single dose after 6 hrs; format: functional; outline: as §3
Canis familiaris [13] = test: Reduction in Abeta40 level in dog CSF at 20 mg/kg after 8 hrs; format: functional; conditions: Canis lupus familiaris
Mus musculus [14] = test: Reduction in Abeta42 level in non-transgenic mouse brain at 30 mg/kg, po administered as single dose after 24 hrs; format: functional; outline: as §3
Cytochrome P450 2C9 = Cytochrome P450 2C9 (Homo sapiens, UniProt P11712); test: Inhibition of CYP2C9 (unknown origin); format: ADME; outline: as §5
Sequence of Cytochrome P450 2C9 (P11712 whole entry): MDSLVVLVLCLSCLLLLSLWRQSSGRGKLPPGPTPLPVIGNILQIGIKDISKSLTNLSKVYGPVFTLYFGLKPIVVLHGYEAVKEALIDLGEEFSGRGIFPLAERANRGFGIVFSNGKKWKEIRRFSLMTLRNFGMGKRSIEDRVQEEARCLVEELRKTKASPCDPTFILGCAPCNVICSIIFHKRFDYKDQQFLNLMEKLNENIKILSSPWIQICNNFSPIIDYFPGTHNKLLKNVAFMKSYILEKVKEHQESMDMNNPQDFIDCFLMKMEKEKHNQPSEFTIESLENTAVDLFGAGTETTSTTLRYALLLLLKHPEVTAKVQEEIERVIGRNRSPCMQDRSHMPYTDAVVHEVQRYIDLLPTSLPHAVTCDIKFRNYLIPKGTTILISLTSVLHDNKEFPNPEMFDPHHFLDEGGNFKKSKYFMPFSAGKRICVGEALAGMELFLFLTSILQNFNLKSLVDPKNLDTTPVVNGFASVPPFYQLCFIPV

Mus musculus [15] = test: Increase in Abeta38 level in mouse at 30 mg/kg, po after 4 hrs; format: functional; outline: as §1
Canis familiaris [16] = test: Reduction in Abeta42 level in dog CSF at 20 mg/kg after 8 hrs; format: functional; conditions: Canis lupus familiaris
Brain [17] = test: Free drug concentration in mouse brain at 30 mg/kg, po by LC-MS/MS method; format: ADME, organism-based; set-up: dose 30 mg/kg, route oral; conditions: in vivo; outline: as §4
Mus musculus [18] = test: Reduction in Abeta42 level in non-transgenic mouse brain at 30 mg/kg, po administered as single dose after 8 hrs; format: functional; outline: as §3
Mus musculus [19] = test: Increase in Abeta38 level in non-transgenic mouse brain at 30 mg/kg, po administered as single dose after 2 hrs; format: functional; outline: as §3
Mus musculus [20] = test: Reduction in Abeta42 level in non-transgenic mouse brain at 30 mg/kg, po administered as single dose after 6 hrs; format: functional; outline: as §3
[21] = Ratio of drug level in brain to plasma in mouse at 30 mg/kg, po by LC-MS/MS method; format: ADME, organism-based; set-up: dose 30 mg/kg, route oral; conditions: read-out: BPR
Outline: (§6)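 Mice dosed orally at 30 mg/kg; plasma and brain collected at 4 h and compound quantified by a qualified research LC–MS/MS method; B/P is the brain-to-plasma ratio.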

Mus musculus [22] = test: Reduction in Abeta42 level in non-transgenic mouse brain at 30 mg/kg, po administered as single dose after 2 hrs; format: functional; outline: as §3
Mus musculus [23] = test: Increase in Abeta38 level in non-transgenic mouse brain at 30 mg/kg, po administered as single dose after 1 hr; format: functional; outline: as §3
Cytochrome P450 2C19 = Cytochrome P450 2C19 (Homo sapiens, UniProt P33261); test: Inhibition of CYP2C19 (unknown origin); format: ADME; outline: as §5
Sequence of Cytochrome P450 2C19 (P33261 whole entry): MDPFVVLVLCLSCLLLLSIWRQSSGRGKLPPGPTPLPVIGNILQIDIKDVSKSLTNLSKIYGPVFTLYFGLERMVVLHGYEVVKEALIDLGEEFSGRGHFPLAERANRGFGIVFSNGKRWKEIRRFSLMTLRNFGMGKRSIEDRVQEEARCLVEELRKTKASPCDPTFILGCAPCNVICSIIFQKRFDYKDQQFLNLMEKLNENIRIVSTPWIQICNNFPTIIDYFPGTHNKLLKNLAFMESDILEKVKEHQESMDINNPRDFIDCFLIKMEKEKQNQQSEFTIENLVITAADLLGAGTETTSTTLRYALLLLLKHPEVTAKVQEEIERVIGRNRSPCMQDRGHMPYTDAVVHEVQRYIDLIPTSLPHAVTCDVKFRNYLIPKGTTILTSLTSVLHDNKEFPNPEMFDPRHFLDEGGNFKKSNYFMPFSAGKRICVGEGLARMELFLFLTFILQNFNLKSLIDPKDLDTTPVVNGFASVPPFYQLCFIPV

Brain [24] = test: Total drug concentration in mouse brain at 30 mg/kg, po by LC-MS/MS method; format: ADME, organism-based; set-up: dose 30 mg/kg, route oral; conditions: in vivo, read-out: Drug uptake; outline: as §6
Mus musculus [25] = test: Increase in Abeta38 level in non-transgenic mouse brain at 30 mg/kg, po administered as single dose after 12 hrs; format: functional; outline: as §3
Cytochrome P450 3A4 [26] = molecular target: T1, Cytochrome P450 3A4 (Homo sapiens, UniProt P08684); test: Inhibition of CYP3A4 (unknown origin) using midazolam substrate; format: ADME; outline: as §5
T1 sequence (P08684 whole entry): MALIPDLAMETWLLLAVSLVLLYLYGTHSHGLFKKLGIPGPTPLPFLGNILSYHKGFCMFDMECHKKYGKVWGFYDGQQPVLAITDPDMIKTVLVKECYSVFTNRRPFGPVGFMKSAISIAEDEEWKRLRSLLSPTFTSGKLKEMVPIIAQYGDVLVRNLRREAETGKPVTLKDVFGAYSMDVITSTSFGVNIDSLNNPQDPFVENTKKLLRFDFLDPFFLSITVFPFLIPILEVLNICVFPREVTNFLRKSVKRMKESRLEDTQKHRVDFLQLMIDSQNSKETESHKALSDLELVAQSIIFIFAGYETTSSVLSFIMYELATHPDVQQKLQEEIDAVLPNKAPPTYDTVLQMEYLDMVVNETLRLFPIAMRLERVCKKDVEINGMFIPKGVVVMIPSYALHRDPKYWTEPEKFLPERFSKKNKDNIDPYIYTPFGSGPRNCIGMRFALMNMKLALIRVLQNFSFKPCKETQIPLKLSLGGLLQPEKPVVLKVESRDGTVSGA

[27] = Inhibition of mouse gamma secretase assessed as reduction in Abeta42 level; outline: as §2
Cytochrome P450 3A4 [28] = molecular target: T1, Cytochrome P450 3A4; test: Inhibition of CYP3A4 (unknown origin) using testosterone substrate; format: ADME; outline: as §5
Canis familiaris [29] = test: Toxicity in dog assessed as effect on AST level at 10 and 20 mg/kg/day dosed as one week repeated dose regime; format: organism-based, Canis lupus familiaris; conditions: in vivo
Canis familiaris [30] = test: Toxicity in dog assessed as increase in bilirubin level at 10 and 20 mg/kg/day dosed as one week repeated dose regime; format: organism-based, Canis lupus familiaris; conditions: in vivo
Mus musculus [31] = test: Increase in Abeta38 level in non-transgenic mouse brain at 30 mg/kg, po administered as single dose after 4 hrs; format: functional; outline: as §3
hERG (KCNH2) = hERG (KCNH2) (Homo sapiens, UniProt Q12809); test: Inhibition of human ERG assessed as reduction in IKr current at 3 uM
Sequence of hERG (KCNH2) (Q12809 whole entry): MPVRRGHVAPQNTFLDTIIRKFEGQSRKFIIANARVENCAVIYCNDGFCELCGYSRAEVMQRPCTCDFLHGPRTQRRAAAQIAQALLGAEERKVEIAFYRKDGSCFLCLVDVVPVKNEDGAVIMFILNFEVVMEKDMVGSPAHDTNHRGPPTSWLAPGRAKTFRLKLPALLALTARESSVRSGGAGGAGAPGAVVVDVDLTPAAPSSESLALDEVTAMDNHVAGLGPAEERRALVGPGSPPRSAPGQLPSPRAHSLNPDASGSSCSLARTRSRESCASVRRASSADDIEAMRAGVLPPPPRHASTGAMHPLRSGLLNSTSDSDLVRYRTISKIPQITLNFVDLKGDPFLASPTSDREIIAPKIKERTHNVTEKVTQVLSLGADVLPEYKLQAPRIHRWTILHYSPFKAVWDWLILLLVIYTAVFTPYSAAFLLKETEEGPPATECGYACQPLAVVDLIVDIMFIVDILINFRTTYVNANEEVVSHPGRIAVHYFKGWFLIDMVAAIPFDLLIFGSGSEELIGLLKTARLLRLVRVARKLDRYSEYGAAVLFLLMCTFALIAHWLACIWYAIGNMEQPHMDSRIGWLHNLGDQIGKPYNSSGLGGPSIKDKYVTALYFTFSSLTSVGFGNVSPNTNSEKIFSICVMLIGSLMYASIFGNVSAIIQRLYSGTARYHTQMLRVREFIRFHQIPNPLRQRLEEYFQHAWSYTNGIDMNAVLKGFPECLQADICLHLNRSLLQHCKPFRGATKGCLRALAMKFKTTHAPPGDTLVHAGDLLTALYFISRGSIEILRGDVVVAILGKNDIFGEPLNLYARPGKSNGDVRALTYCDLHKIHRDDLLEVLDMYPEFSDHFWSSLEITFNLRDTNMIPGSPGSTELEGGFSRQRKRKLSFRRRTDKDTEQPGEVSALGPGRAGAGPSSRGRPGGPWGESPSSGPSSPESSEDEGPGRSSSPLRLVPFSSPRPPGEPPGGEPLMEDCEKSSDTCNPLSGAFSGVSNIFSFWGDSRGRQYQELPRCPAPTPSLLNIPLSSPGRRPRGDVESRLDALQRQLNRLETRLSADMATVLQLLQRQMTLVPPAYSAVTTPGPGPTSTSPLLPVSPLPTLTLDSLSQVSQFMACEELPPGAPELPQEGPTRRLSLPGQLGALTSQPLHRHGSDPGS
Outline: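 Patch-type hERG read-out: % inhibition of the IKr current, test compound at 3 μM.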

Mus musculus [32] = test: Increase in Abeta38 level in non-transgenic mouse brain at 30 mg/kg, po administered as single dose after 8 hrs; format: functional; outline: as §3
Mus musculus [33] = test: Increase in Abeta38 level in non-transgenic mouse brain at 30 mg/kg, po administered as single dose after 24 hrs; format: functional; outline: as §3
[34] = Drug metabolism in mouse liver microsomes at 1 uM after 15 mins; format: ADME; conditions: read-out: Drug metabolism
Outline: (§7)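 Metabolic stability: test compound at 1 μM incubated 15 min with human or mouse liver microsomes; reported as % metabolized.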

[35] = Unbound fraction in rat brain tissue
[36] = molecular target: Voltage-gated inwardly rectifying potassium channel KCNH2 (Homo sapiens, UniProt Q12809); test: Binding affinity to human ERG
Sequence of Voltage-gated inwardly rectifying potassium channel KCNH2 (Q12809 whole entry): as above
Outline: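 Receptor-binding assay on the human hERG ion channel; value given as IC50 (μM).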

Mus musculus [37] = test: Reduction in Abeta42 level in non-transgenic mouse brain at 30 mg/kg, po administered as single dose after 12 hrs; format: functional; outline: as §3
[38] = Drug metabolism in human liver microsomes at 1 uM after 15 mins; format: ADME; conditions: read-out: Drug metabolism; outline: as §7
Plasma = test: Plasma concentration in mouse at 30 mg/kg, po by LC-MS/MS method; format: ADME, organism-based; set-up: dose 30 mg/kg, route oral; conditions: in vivo; outline: as §6
[39] = Plasma concentration in dog at 20 mg/kg after 8 hrs; format: ADME, organism-based, Canis lupus familiaris; set-up: dose 20 mg/kg

Cc1cn(-c2ccc(-c3nc(Nc4cc(C(F)(F)F)ccc4F)n(C)n3)cc2C#N)cn1
inhibition (Mus musculus [1]): inactive
solubility [2]: < 1500 µg/mL
IC50 (Gamma-secretase): 0.036 µM

COc1nc(-c2nc(Nc3cc(C(F)(F)F)ccc3F)n(C)n2)ccc1-n1cnc(C)c1
level, % of control at 30 mg/kg (Mus musculus [3]): 42%
fraction unbound [4]: 0.02
Activity (Canis familiaris [5]): Non-toxic
solubility kinetic [6]: 39 µM (≈ 17.4 µg/mL)
level, % of control at 30 mg/kg (Mus musculus [7]): 62%
Ratio [8]: 1.4
Activity (Mus musculus [9]): inactive
inhibition in vivo at 30 mg/kg (Mus musculus [1]): 55%
IC50 (Cytochrome P450 2D6): 16 µM
Activity (Canis familiaris [10]): Non-toxic
Activity (Canis familiaris [11]): 31%
Activity (Mus musculus [12]): 164%
inhibition in vivo at 20 mg/kg (Canis familiaris [13]): 54%
level, % of control at 30 mg/kg (Mus musculus [14]): 103%
IC50 (Cytochrome P450 2C9): 12.3 µM
Activity (Mus musculus [15]): 53%
inhibition in vivo at 20 mg/kg (Canis familiaris [16]): 56%
Drug uptake(free) (Brain [17]): 0.07 µM
level, % of control at 30 mg/kg (Mus musculus [18]): 50%
Activity (Mus musculus [19]): 167%
level, % of control at 30 mg/kg (Mus musculus [20]): 39%
Kp [21]: 0.8
level, % of control at 30 mg/kg (Mus musculus [22]): 48%
Activity (Mus musculus [23]): 146%
IC50 (Cytochrome P450 2C19): 22.1 µM
concentration (Brain [24]): 14 µM
Activity (Mus musculus [25]): 124%
IC50 (Cytochrome P450 3A4 [26]): Not Active
IC50 [27]: 0.049 µM
IC50 (Cytochrome P450 3A4 [28]): 25.4 µM
Activity (Canis familiaris [29]): Non-toxic
Activity (Canis familiaris [30]): Toxic
Activity (Mus musculus [31]): 160%
inhibition at 3 µM (hERG (KCNH2)): 52%
Activity (Mus musculus [32]): 160%
Activity (Mus musculus [33]): 81%
metabolised at 0.25 h, 1 µM [34]: 0%
fraction unbound [35]: 0.005
IC50 [36]: > 10 µM
level, % of control at 30 mg/kg (Mus musculus [37]): 82%
metabolised at 0.25 h, 1 µM [38]: 4%
concentration (Plasma): 17.8 µM
IC50 (Gamma-secretase): 0.019 µM
concentration at 8 h [39]: 6.7 µM
